What was measured:
[1] = tested on: HNSCC, relapsed/refractory glioblastoma; conditions: plus spartalizumab; cited from earlier work
[2] = tested on: patients with selected advanced solid tumors; format: in vivo, human; conditions: Phase 1b
In short: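 Adults (≥18 y) with histologically or cytologically confirmed selected advanced solid tumours. Oral test compound started at 200 mg QD, with planned escalation to 400 mg QD, plus anti-PD-1 antibody 2 mg/kg IV every 3 weeks. DLT incidence defined the MTD (DLT criteria in supplement). AEs and lab abnormalities were graded by CTCAE v4.03 in all patients given ≥1 dose and summarized descriptively.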

[3] = tested on: patients with PDA, PD-1/PD-L1 IR advanced solid tumors or prOVCA; test: Phase 2, ARRY-382 300 mg QD plus pembrolizumab 200 mg IV Q3W: adverse events; format: in vivo, human; conditions: all patients
In short: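 Open-label study at 12 US centres with three cohorts: pancreatic ductal adenocarcinoma after ≥1 prior systemic line; tumours progressing on anti-PD-1/PD-L1; ovarian, peritoneal or fallopian cancer progressing ≤6 months after ≥4 platinum cycles. Oral test compound 300 mg QD plus anti-PD-1 antibody 200 mg IV every 3 weeks. AEs, SAEs and labs graded by CTCAE v4.03 in all dosed patients; descriptive summary.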

[4] = tested on: advanced/metastatic PDA or colorectal cancer; conditions: plus durvalumab; cited from earlier work
pancreatic cancer = conditions: plus nivolumab; pancreatic cancer (N = 31); MSI-Stable; cited from earlier work

Q: Which “Patients with a PR” value [1] does the source give for `CNC(=O)c1cc(Oc2ccc3nc(N[C@@H]4CCCC[C@H]4O)sc3c2)ccn1` [BLZ945] here?
A: 2 patients

Q: For “pembrolizumab: humanized monoclonal antibody that blocks the interaction between PD-1 and its ligands PD-L1 and PD-L2 [reference compound]”, which “Pembrolizumab-related AEs: All AEs” value ([2]; Total, N = 19) is on record?
A: 12 (63.2%) n (%)

Q: And the “Pembrolizumab-related increased AST” value ([2]; all patients)?
A: 36.8%

Q: What about the Pembrolizumab-related increased lipase ([2]; all patients) of the same molecule?
A: 26.3%

Q: What about the “AEs considered to be related to pembrolizumab” value [3] of the same molecule?
A: 36 (63.2%) n (%)

Q: With `FC(F)(F)c1ccc(CNc2ccc(Cc3c[nH]c4ncc(Cl)cc34)cn2)cn1` [pexidartinib] as the molecule, how does the “Patients with stable disease” value [4] read?
A: 4 patients

Q: With “cabiralizumab: a CSF-1R–targeting antibody” as the molecule, how does the “Patients with a PR” value (pancreatic cancer) read?
A: 3 patients

— paper PMC9359741 (Clinical Cancer Research, 2022)
